From ChEMBL document CHEMBL1151806, “Indolizidine, antiinfective and antiparasitic compounds from Prosopis glandulosa var. glandulosa” (J Nat Prod, 2009)
≈ marks a conversion by molar mass, not a printed value. Calls of active or inactive are those of the source. The calls are words filed in the database; no cut-off is given here.

Experiments:
[1] = system: Mycobacterium intracellulare; assay: Antimicrobial activity against Mycobacterium intracellular ATCC 23068 by alamar blue assay; format: functional, organism-based
Outline: (§1)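 Samples serially diluted in 20% DMSO/saline, tested in duplicate. Inocula set by OD630: C. albicans RPMI pH 4.5, 1·10^4 CFU/mL; C. neoformans Sabouraud dextrose, 1·10^5; MRSA cation-adjusted Mueller-Hinton pH 7.3, 5·10^5; M. intracellulare 7H9/OADC + 5% Alamar Blue pH 7.3, 2·10^6; A. fumigatus RPMI pH 7.3 + 5% Alamar Blue, 3·10^4. Read at 630 nm or 544ex/590em before and after incubation.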

Staphylococcus aureus [2] = assay: Antimicrobial activity against methicillin-resistant Staphylococcus aureus ATCC 43300 by NCCLS method; format: functional, organism-based
Outline: as §1, with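 “3·10^4.” for “3·10^4. Read at 630 nm or 544ex/590em before and after incubation.”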

BT-549 = assay: Cytotoxicity against human BT549 cells after 48 hrs by neutral red assay; format: functional, cell-based; settings: BT-549, 48 h
Outline: (§2)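 Cells seeded at 25,000/well, incubated 24 h, then exposed to samples for 48 h. Viable cells measured by Neutral Red uptake. IC50 from logarithmic plots of growth inhibition vs concentration. Doxorubicin positive control, DMSO vehicle control.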

KB = assay: Cytotoxicity against human KB cells after 48 hrs by neutral red assay; format: functional, cell-based; outline: as §2
Vero [3] = assay: Cytotoxicity against african green monkey Vero cells after 48 hrs by neutral red assay; format: cell-based, Chlorocebus sabaeus; outline: as §2
SK-MEL = assay: Cytotoxicity against human SK-MEL cells after 48 hrs by neutral red assay; format: functional, cell-based; outline: as §2
SK-OV-3 = assay: Cytotoxicity against human SKOV3 cells after 48 hrs by neutral red assay; format: functional, cell-based; settings: SK-OV-3, 48 h; outline: as §2
LLC-PK1 = assay: Cytotoxicity against pig LLC-PK1 cells after 48 hrs by neutral red assay; format: cell-based, Sus scrofa; settings: Sus scrofa, LLC-PK1, 48 h; read-out: IC50; outline: as §2
Candida albicans [4] = assay: Antimicrobial activity against Candida albicans ATCC 90028 by NCCLS method; format: functional, organism-based
Outline: as §1, with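 “3·10^4.” for “3·10^4. Read at 630 nm or 544ex/590em before and after incubation.”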

Leishmania donovani = assay: Antileishmanial activity against Leishmania donovani promastigotes after 48 hrs by alamar blue assay; format: functional, organism-based
Cryptococcus neoformans [5] = assay: Antimicrobial activity against Cryptococcus neoformans ATCC 90113 by NCCLS method; format: functional, organism-based
Outline: as §1, with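 “3·10^4.” for “3·10^4. Read at 630 nm or 544ex/590em before and after incubation.”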

Aspergillus fumigatus [6] = assay: Antimicrobial activity against Aspergillus fumigatus ATCC 90906 by alamar blue assay; format: functional, organism-based
Outline: as §1, with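 “3·10^4.” for “3·10^4. Read at 630 nm or 544ex/590em before and after incubation.”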

Plasmodium falciparum [7] = assay: Antimalarial activity after 72 hrs against chloroquine-resistant Plasmodium falciparum W2 by pLDH activity; format: functional, organism-based; settings: W2, 72 h
Outline: (§3)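 P. falciparum-infected red cells (2% parasitemia, 2% hematocrit) in RPMI-1640 with 10% human serum and 60 μg/mL amikacin, exposed to serial sample concentrations. Gassed with 90% N2/5% O2/5% CO2, incubated 37 °C for 72 h. Parasite LDH activity read colorimetrically with Malstat reagent.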

Vero [8] = assay: Cytotoxicity against african green monkey Vero cells; format: cell-based; settings: Chlorocebus sabaeus; outline: as §2
[9] = Selectivity index, IC50 for african green monkey (Cercopithecus aethiops) Vero cells to IC50 for […]; format: functional
Outline: (§4)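 Selectivity index = IC50 against VERO cells divided by IC50 against P. falciparum (D6 or W2, respectively), each from the corresponding in-house assay.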

[10] = Selectivity index, IC50 for african green monkey (Cercopithecus aethiops) Vero cells to IC50 for chloroquine-sensitive Plasmodium falciparum D6; format: functional; outline: as §4
Plasmodium falciparum [11] = assay: Antimalarial activity after 72 hrs against […] Plasmodium falciparum D6 by pLDH activity; format: functional, organism-based; settings: D6, 72 h; outline: as §3
Cryptococcus neoformans [12] = assay: Antimicrobial activity against Cryptococcus neoformans ATCC 90113 by NCCLS method in presence of 5% human serum; format: functional, organism-based
Aspergillus fumigatus [13] = assay: Antimicrobial activity against Aspergillus fumigatus ATCC 90906 by alamar blue assay in presence of 5% human serum; format: functional, organism-based
[14] = system: Mycobacterium intracellulare; assay: Antimicrobial activity against Mycobacterium intracellular ATCC 23068 by alamar blue assay in presence of 5% human serum; format: functional, organism-based
Staphylococcus aureus [15] = assay: Antimicrobial activity against methicillin-resistant Staphylococcus aureus ATCC 43300 by NCCLS method in presence of 5% human serum; format: functional, organism-based
Candida albicans [16] = assay: Antimicrobial activity against Candida albicans ATCC 90028 by NCCLS method in presence of 5% human serum; format: functional, organism-based
Vero [17] = assay: Cytotoxicity against african green monkey Vero cells at 4760 ng/mL; format: cell-based, Chlorocebus sabaeus
[18] = Chlorocebus sabaeus, Vero, 48 h, read-out: IC50
[19] = Aspergillus fumigatus, ATCC 90906
[20] = Aspergillus fumigatus, ATCC 90906, read-out: IC50
[21] = Candida albicans, ATCC 90028, read-out: IC50

Row | Structure (SMILES) | MBC [1] | MIC [1] [µg/mL] | MBC (Staphylococcus aureus [2]) | IC50 (KB) [µg/mL] | IC50 (Vero [3]; [18]) [µg/mL] | IC50 (SK-MEL) [µg/mL] | IC50 (SK-OV-3) [µg/mL] | IC50 (Cryptococcus neoformans [5]) [µg/mL] | MFC (Cryptococcus neoformans [5]) [µg/mL] | MFC (Aspergillus fumigatus [6]; [19]) [µg/mL] | MIC (Aspergillus fumigatus [6]; [19]) [µg/mL] | IC50 (Aspergillus fumigatus [6]; [20]) [µg/mL] | IC50 [1] [µg/mL] | IC50 (Plasmodium falciparum [7]) [µg/mL] | IC50 (Staphylococcus aureus [2]) [µg/mL] | IC50 (Vero [8]) [µg/mL] | Ratio IC50 [9] | Ratio IC50 [10] | IC50 (Leishmania donovani) [µg/mL] | IC50 (Plasmodium falciparum [11]) [µg/mL] | also measured
1 | O=C(O)c1cn(C2CC2)c2cc(N3CCNCC3)c(F)cc2c1=O [CIPROFLOXACIN] | inactive | 0.63 (≈ 1.9 µM) | inactive | – | – | – | – | – | – | – | – | – | – | – | – | – | – | – | – | – | MIC (Staphylococcus aureus [2]): 0.3 µg/mL (≈ 0.905 µM)
2 | COc1cccc2c1C(=O)c1c(O)c3c(c(O)c1C2=O)C[C@@](O)(C(=O)CO)C[C@@H]3O[C@H]1C[C@H](N)[C@H](O)[C@H](C)O1 [DOXORUBICIN] | – | – | – | < 0.55 | 3.2 (≈ 5.89 µM) | < 0.55 | < 0.55 | – | – | – | – | – | – | – | – | – | – | – | – | – | IC50 (BT-549): < 0.55 µg/mL; IC50 (LLC-PK1): < 0.55 µg/mL
3 | C[C@@H]1N[C@H](CCCCCCCCCCc2cc(CCCCCCCCCC[C@H]3CC[C@@H](O)[C@@H](C)N3)c[n+]3c2CCC3)CC[C@H]1O [ISOPROSOPILOSIDINE] | inactive | 2.5 | 20 µg/mL | 7 | – | 3.3 | 4.5 | 0.55 | 1.25 | 10 | 10 | 6.5 | 1.5 | 0.12 | 0.6 | > 23.8 | >198 | >567 | – | – | IC50 (Candida albicans [4]): Not Active; MFC (Candida albicans [4]): inactive; MIC (Candida albicans [4]): inactive; IC50 (BT-549): 6.75 µg/mL; IC50 (Vero [3]; vero): Not Active; IC90 (Leishmania donovani): 2.5 µg/mL; MIC (Cryptococcus neoformans [5]): 1.25 µg/mL; IC50 (LLC-PK1): 21.3 µg/mL
4 | C[C@H]1N[C@@H](CCCCCCCCCCC2=C[C@@H](CCCCCCCCCC[C@@H]3CC[C@H](O)[C@@H](C)N3)[C@@H]3CCCN3C2)CC[C@H]1O [ISOPROSOPILOSINE] | – | – | – | 2.2 (≈ 3.49 µM) | 1.8 (≈ 2.86 µM) | < 1.1 | < 1.1 | 0.4 (≈ 0.635 µM) | 0.63 (≈ 1 µM) | 2.5 (≈ 3.97 µM) | 0.16 (≈ 0.254 µM) | 0.1 (≈ 0.159 µM) | 1.5 (≈ 2.38 µM) | 0.15 (≈ 0.238 µM) | 1 (≈ 1.59 µM) | 1.8 (≈ 2.86 µM) | 12 | 22 | 0.26 (≈ 0.413 µM) | 0.083 (≈ 0.132 µM) | IC50 (Candida albicans [4]): Not Active; IC50 (BT-549): 2.5 µg/mL (≈ 3.97 µM); MIC (Cryptococcus neoformans [5]): 0.63 µg/mL (≈ 1 µM); MIC (Staphylococcus aureus [2]): 2.5 µg/mL (≈ 3.97 µM)
5 | C[C@H]1N[C@@H](CCCCCCCCCCC2=C[C@@H](CCCCCCCCCC[C@H]3CC[C@@H](O)[C@@H](C)N3)[C@@H]3CCCN3C2)CC[C@H]1O [JULIPROSOPINE] | – | – | inactive | 6.2 (≈ 9.84 µM) | 5 (≈ 7.94 µM) | 2.4 (≈ 3.81 µM) | 4.7 (≈ 7.46 µM) | 1.5 (≈ 2.38 µM) | – | 1.25 (≈ 1.98 µM) | 1.25 (≈ 1.98 µM) | 0.9 (≈ 1.43 µM) | 6 (≈ 9.52 µM) | 0.38 (≈ 0.603 µM) | 3.5 (≈ 5.56 µM) | 5 (≈ 7.94 µM) | 13 | 23 | 0.75 (≈ 1.19 µM) | 0.22 (≈ 0.349 µM) | IC50 (Candida albicans [4]): Not Active; MFC (Candida albicans [4]): inactive; MIC (Candida albicans [4]): inactive; Activity (Cryptococcus neoformans [12]): Active; Activity (Aspergillus fumigatus [13]): Active; Activity [14]: Active; Activity (Staphylococcus aureus [15]): Active; Activity (Candida albicans [16]): Active
6 | N=C(N)c1ccc(OCCCCCOc2ccc(C(=N)N)cc2)cc1 [PENTAMIDINE] | – | – | – | – | – | – | – | – | – | – | – | – | – | – | – | – | – | – | 0.5 (≈ 1.47 µM) | – | IC90 (Leishmania donovani): 2 µg/mL (≈ 5.87 µM)
7 | C[C@@H]1N[C@H](CCCCCCCCCCc2cc(CCCCCCCCCC[C@@H]3CC[C@@H](O)[C@H](C)N3)c3[n+](c2)CCC3)CC[C@H]1O.[Cl-] [PROSOPILOSIDINE DIHYDROCHLORIDE] | inactive | 10 | – | – | – | – | – | 1.5 | 2.5 | – | – | – | 3.5 | – | 1.5 | – | >17.6 | >11.1 | 2.8 | 0.43 | MFC (Candida albicans [4]): inactive; MIC (Candida albicans [4]; Candida albicans, ATCC 90028): 20 µg/mL; IC50 (Candida albicans [4]; [21]): 15 µg/mL; IC50 (Vero [17]): Non-toxic; IC90 (Leishmania donovani): 8 µg/mL; Activity (Cryptococcus neoformans [12]): Active; Activity (Aspergillus fumigatus [13]): Active; Activity [14]: Active; MIC (Cryptococcus neoformans [5]): 2.5 µg/mL; IC50 (Aspergillus fumigatus [6]): Not Active; MFC (Aspergillus fumigatus [6]): inactive; MIC (Aspergillus fumigatus [6]): inactive; Activity (Staphylococcus aureus [15]): Active; MIC (Staphylococcus aureus [2]): 2.5 µg/mL; Activity (Candida albicans [16]): Active
8 | C[C@@H]1N[C@H](CCCCCCCCCCC2=C[C@@H](CCCCCCCCCC[C@@H]3CC[C@@H](O)[C@H](C)N3)[C@@H]3CCCN3C2)CC[C@H]1O [PROSOPILOSINE] | 20 µg/mL (≈ 31.7 µM) | – | – | 6 (≈ 9.52 µM) | 5.7 (≈ 9.05 µM) | < 1.1 | – | 0.8 (≈ 1.27 µM) | 1.25 (≈ 1.98 µM) | 0.63 (≈ 1 µM) | 0.63 (≈ 1 µM) | 0.45 (≈ 0.714 µM) | 2 (≈ 3.17 µM) | 0.23 (≈ 0.365 µM) | 1.5 (≈ 2.38 µM) | 5.6 (≈ 8.89 µM) | 24 | 47 | 0.65 (≈ 1.03 µM) | 0.12 (≈ 0.19 µM) | IC50 (Candida albicans [4]; [21]): 15 µg/mL (≈ 23.8 µM); IC50 (LLC-PK1): 1.9 µg/mL (≈ 3.02 µM)
